CHT block: inhibitors of human choline transporter CHT; CHT-expressing cells, membrane potential dye, choline response; hits give low values; High affinity choline transporter 1 (Homo sapiens), Q9GZV3; AID 488975, 2010; actives 0.86% (n = 310,000); B-score at 10 µM;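 active means B-score over 3 SD under the library average, and starting fluorescence ratio not unusually high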;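 further: choline stimulus applied at its EC90 after an EC20 pre-addition; B-score computed on integrated fluorescence ratio after choline addition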
CHT PAM: CHT positive allosteric modulators, primary screen, cell-based, membrane potential dye, choline EC20. High affinity choline transporter 1 (Homo sapiens), Q9GZV3. CHT-expressing cells; hits give high values; LV-AA mutant CHT in HEK293 cells. B-score at 10 µM. actives 0.49% (n = 310,000);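 active means initial fluorescence not abnormally high and integrated response B-score, plate-corrected, over 3 SD above library mean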
NR2E3 ag-1: inhibitors of NR2E3-RetCOR corepressor binding, primary screen, NR2E3 agonist project, biochemical, TR-FRET, GST-NR2E3, biotin-RetCOR | Photoreceptor-specific nuclear receptor (Homo sapiens), Q9Y5X4 | 1536-well | inhibition of corepressor binding, % at 4.78 µM | actives 0.12% (n = 320,000) | AID 2300, 2010;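 active means percent inhibition above the cutoff of mean plus 3 SD of all tested compounds, set per screening campaign, cut at about 20% in these data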
Target sequence (Q9Y5X4 whole entry, looked up): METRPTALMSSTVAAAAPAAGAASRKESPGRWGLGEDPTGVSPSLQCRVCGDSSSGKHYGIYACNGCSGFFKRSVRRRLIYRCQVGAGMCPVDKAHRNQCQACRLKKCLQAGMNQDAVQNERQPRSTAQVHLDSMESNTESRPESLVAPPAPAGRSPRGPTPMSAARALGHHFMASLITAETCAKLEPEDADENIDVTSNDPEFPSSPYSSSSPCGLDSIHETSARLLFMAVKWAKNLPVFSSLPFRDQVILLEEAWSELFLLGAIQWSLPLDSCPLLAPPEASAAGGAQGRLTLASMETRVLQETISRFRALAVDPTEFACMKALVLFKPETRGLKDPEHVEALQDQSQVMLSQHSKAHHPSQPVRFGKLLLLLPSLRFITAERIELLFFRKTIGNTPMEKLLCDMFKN
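Material: NR2E3–RetCOR corepressor complex | Quantity: 1.35 nM GST-tagged NR2E3 final | Schedule: 5 h at 4 °C | Replication: Singlicate compound wells | Reagent: RetCOR corepressor, biotinylated, 7 nM | Controls: Biotin wells as high control, 0.6% DMSO wells as low control | Signal: TR-FRET, Eu(K)-anti-GST donor, streptavidin-D2 acceptor, ex 340, em 617/671 nm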
COUP-TFII inh: NR2F2 transcriptional activity inhibitors, primary screen, cell-based, luciferase reporter, HEK293T, luminescence; HEK293T NGFI-A luciferase reporter; inhibition, % at 8.6 µM; actives 0.7% (n = 370,000); AID 686940, 2013;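 active means inhibition above a per-plate cutoff, mean inhibition of test wells between control levels plus 3 SD, cut at about 38% in these data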;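 further: cells cotransfected with COUP-TFII expression vector driving the NGFI-A reporter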
GalR3 antagonist: GalR3 antagonists in HEK293 cells, primary screen, cell-based, fluorescence readout; AID 651719, 2012; HEK293 GalR3-CNG cAMP membrane potential fluorescence; galR3 body fused to GalR1 C-terminus; inhibition, % at 3 µM; actives 0.44% (n = 360,000);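 active means inhibition above the screen-wide average plus 3 SD, cut at about 13% in these data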;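 further: forskolin and galanin both at EC90 stimulate the cells; cAMP rise reported by CNG channel membrane potential dye signal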
Target sequence (O60755 1-299 limits assumed): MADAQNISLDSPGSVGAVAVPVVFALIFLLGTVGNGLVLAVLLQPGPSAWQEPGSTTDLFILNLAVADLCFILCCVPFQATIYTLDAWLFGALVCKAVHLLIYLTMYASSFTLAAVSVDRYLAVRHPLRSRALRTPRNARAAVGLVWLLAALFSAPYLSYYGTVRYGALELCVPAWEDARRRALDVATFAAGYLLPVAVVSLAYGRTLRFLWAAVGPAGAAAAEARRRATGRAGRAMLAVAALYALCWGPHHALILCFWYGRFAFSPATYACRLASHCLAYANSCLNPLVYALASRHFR
NR2E3 ag-2: NR2E3 agonists in two-hybrid cells, primary screen, cell-based, luminescence, CHO-S, Gal4-NCOR/VP16-NR2E3; luciferase; inhibition of corepressor binding, % at 3.98 µM; actives 0.35% (n = 360,000);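 active means inhibition above the mean of all tested compounds plus 3 SD, cut at about 70% in these data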;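 further: higher means lower luciferase signal from less NR2E3 corepressor binding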
VP16 Luc counter: Gal4-VP16 luciferase reporter inhibitors, counter-screen for COUP-TFII antagonist project, cell-based, luminescence, HEK293. shares compounds with COUP-TFII inh. inhibition, % at 8.5 µM. AID 687007, 2013. actives 25% (n = 2,500); in the data active means inhibition above about 13%
COUP-TFII conf: NR2F2 transcriptional activity inhibitors, confirmation, cell-based, luciferase reporter, HEK293, triplicate; shares compounds with COUP-TFII inh; HEK293 NGFI-A luciferase reporter, luminescence; inhibition, % at 8.5 µM; actives 45% (n = 2,500);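 active means mean inhibition over three repeats above a set limit taken from the earlier primary screen, cut at about 38% in these data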
Each line names hits and unclear results; the compound was inactive in the other large screens (follow-up assays come after a bar, where shown). A selection: hits, their analogues and other compounds. The true share with any hit is near 2.3%.

CCN1C/C(=C/c2ccc(N3CCOCC3)cc2)C(=O)/C(=C/c2ccc(N3CCOCC3)cc2)C1	COUP-TFII inh 37 | VP16 Luc counter 24 | COUP-TFII conf 39
Cc1cccc(N2CCN(Cc3nc(-c4ccc(F)cc4F)oc3C)CC2)n1	none
O=C(OC12CCCN(C1)/C(=C/c1ccncc1)C2)c1ccco1 (stereo not given)	COUP-TFII inh 38 (no result: CHT block, CHT PAM, NR2E3 ag-1, GalR3 antagonist, NR2E3 ag-2) | VP16 Luc counter inactive | COUP-TFII conf inactive
C#CC[N+](C)(C)CCCCCCCCCCCC	COUP-TFII inh 41 | VP16 Luc counter inactive | COUP-TFII conf inactive
COc1cccc(Oc2ccc(S(=O)(=O)N3CCOCC3)cc2[N+](=O)[O-])c1	COUP-TFII inh 44 (no result: CHT block, CHT PAM, NR2E3 ag-1) | VP16 Luc counter inactive | COUP-TFII conf inactive
COc1cc(/C=C2/C(=O)N(c3ccc(Br)cc3)N=C2C)cc([N+](=O)[O-])c1O	none (no result: COUP-TFII inh, GalR3 antagonist, NR2E3 ag-2)
Cc1ccc2oc(-c3cccc(NC(=S)NC(=O)/C=C/c4ccco4)c3)nc2c1	COUP-TFII inh 47 | VP16 Luc counter inactive | COUP-TFII conf inactive
Fc1cc(F)c(CSc2nnc(-c3cccnc3)n2Cc2ccccc2)cc1F	none (no result: CHT block, CHT PAM, NR2E3 ag-1, GalR3 antagonist, NR2E3 ag-2)
COc1ccc(NC(=O)C(CCCCNC(=O)OC(C)(C)C)NC2(C(=O)NCCc3c[nH]c4ccccc34)CCCCC2)cc1 (stereo not given)	none (no result: CHT block, CHT PAM, NR2E3 ag-1, GalR3 antagonist, NR2E3 ag-2)
CNC[C@H](O)c1ccc(O)c(O)c1	none
COc1ccc(-c2cc(N)n(S(=O)(=O)c3ccc(F)cc3)n2)cc1OC	COUP-TFII inh 46 | VP16 Luc counter inactive | COUP-TFII conf inactive
COc1ccc(C(=O)NNC2=NCCCCC2)cc1	none
O=C(OC12CCCN(C1)/C(=C/c1ccncc1)C2)C1CCCCC1 (stereo not given)	COUP-TFII inh 67 (no result: CHT block, CHT PAM, NR2E3 ag-1, GalR3 antagonist, NR2E3 ag-2) | VP16 Luc counter inactive | COUP-TFII conf inactive
CC(=O)c1c(C)[nH]c(C(=O)OCC(=O)NCc2ccc(Cl)cc2)c1C	none (no result: CHT block, CHT PAM)
O=C(OC12CCCN(C1)/C(=C/c1cccnc1)C2)c1ccc(F)cc1 (stereo not given)	COUP-TFII inh 41 (no result: CHT block, CHT PAM, NR2E3 ag-1, GalR3 antagonist, NR2E3 ag-2) | VP16 Luc counter inactive | COUP-TFII conf inactive
CC(C)CN1C(=O)[C@]2(CC(=O)N(C)C2c2ccccc2)c2cc(-n3cc(CCc4ccccc4)nn3)ccc21 (stereo not given in full)	none (no result: CHT block, CHT PAM, NR2E3 ag-1, GalR3 antagonist, NR2E3 ag-2)
CCCCCCCCNC(=O)C1CSCCS(=O)(=O)N1Cc1ccccc1 (stereo not given)	none (no result: CHT block, CHT PAM, NR2E3 ag-1, GalR3 antagonist, NR2E3 ag-2)
O=C(c1ccc(Cl)c(S(=O)(=O)N2CCCCCC2)c1)N1CCN(c2ccccn2)CC1	COUP-TFII inh 42 | VP16 Luc counter inactive | COUP-TFII conf inactive
CN1CCN(c2ccccc2NC(=O)c2ccc(-c3ccc(Cl)c(Cl)c3)o2)CC1	none
CCCCNC(=O)C[C@H]1C[C@@]2(C(=O)OC)C(=C[C@H](C(C)(C)C)O[C@@H]2C)N(Cc2cccc3ccccc23)C1=O	none (no result: CHT block, CHT PAM, NR2E3 ag-1, GalR3 antagonist, NR2E3 ag-2)
Cc1nc2sc(C(N)=O)c(N)c2c2c1CCCC2	COUP-TFII inh 51 | VP16 Luc counter inactive | COUP-TFII conf inactive
C=CCN1[C@H](Cc2ccccc2)COc2cccc(N3CCCC3)c2S1(=O)=O	none (no result: CHT block, CHT PAM, NR2E3 ag-1, GalR3 antagonist, NR2E3 ag-2)
N#Cc1c(NC(=O)CSc2ncn[nH]2)sc2c1CCCC2	COUP-TFII inh 77 | VP16 Luc counter 78 | COUP-TFII conf 74
Cc1cc(Cl)c(S(=O)(=O)N2CCN(c3ccccn3)CC2)cc1OCC(=O)NC1CCCCC1	COUP-TFII inh 43 | VP16 Luc counter inactive | COUP-TFII conf inactive
Cc1ccc(NC(=O)c2ccc(Nc3c([N+](=O)[O-])cc([N+](=O)[O-])cc3[N+](=O)[O-])cc2)cc1	COUP-TFII inh 70 | VP16 Luc counter inactive | COUP-TFII conf 47
CNC(=O)c1ccc(-c2nc(-c3ccccc3)cs2)cc1	none
O=C(Nc1ccncc1)c1ccc(Cl)c(S(=O)(=O)N2CCCCC2)c1	COUP-TFII inh 61 | VP16 Luc counter inactive | COUP-TFII conf 40
Cc1nn(C2CCS(=O)(=O)C2)c(Cl)c1/C=C/C(=O)OCC(=O)c1cc(C)n(-c2ccc(F)cc2)c1C (stereo not given)	COUP-TFII inh 63 | VP16 Luc counter inactive | COUP-TFII conf 37
CC1CCC2(CC1)CCC2NCc1ccc(Br)cc1 (stereo not given)	none (no result: CHT block, CHT PAM, NR2E3 ag-1, GalR3 antagonist, NR2E3 ag-2)
Cc1cccc(CCNC(=O)CSc2nc3c([nH]2)c(=O)n(C)c(=O)n3C)c1	none (no result: CHT block, CHT PAM, NR2E3 ag-1, GalR3 antagonist, NR2E3 ag-2)
CC#CC[N+](C)(C)CCCCCCCCCCCC	COUP-TFII inh 44 | VP16 Luc counter inactive | COUP-TFII conf inactive
Cc1ccc2nc(NC(=O)CSCC(=O)OCC(=O)c3ccccc3)sc2c1	COUP-TFII inh 77 | VP16 Luc counter 79 | COUP-TFII conf 59
CC(C)(C)c1ccc(OCCC(=O)OCC(=O)NC2CC2)cc1	COUP-TFII inh 43 (no result: CHT block, CHT PAM) | VP16 Luc counter 17 | COUP-TFII conf inactive
O=C(O)c1ccccc1C(=O)Nc1ccc(Oc2ccc3ccccc3c2)cc1	COUP-TFII inh 66 | VP16 Luc counter inactive | COUP-TFII conf inactive
C=CCN=c1scc(-c2ccc3c(c2)NC(=O)CO3)n1/N=C(\C)c1ccccn1	COUP-TFII inh 56 (no result: CHT block, CHT PAM, NR2E3 ag-1) | VP16 Luc counter inactive | COUP-TFII conf 63
CCc1nnc(N/N=C/c2c(C)[nH]c3ccccc23)n1N	COUP-TFII inh 53 | VP16 Luc counter inactive | COUP-TFII conf inactive
Cn1c(=O)[nH]c2ncccc21	none
Cn1nc(C(C)(C)C)cc1C(=O)N1CCCCC1c1cc(C(=O)Nc2ccc(F)c(Cl)c2)no1 (stereo not given)	COUP-TFII inh 41 (no result: CHT block, CHT PAM, NR2E3 ag-1) | VP16 Luc counter inactive | COUP-TFII conf inactive
Cc1cc(NC(=O)CSc2nnc3ccc(-c4ccccc4)nn23)no1	none (no result: CHT block, CHT PAM, NR2E3 ag-1)
C#CC[N+](C)(C)CCCCCCCCCC	COUP-TFII inh 47 | VP16 Luc counter inactive | COUP-TFII conf inactive
Cc1ccccc1Cn1cc(CN2[C@@H](C)COc3cc(Br)ccc3S2(=O)=O)nn1	none (no result: CHT block, CHT PAM, NR2E3 ag-1, GalR3 antagonist, NR2E3 ag-2)
O=C(Nc1ccc2c(c1)OCO2)c1ccc(Br)c(S(=O)(=O)N2CCCC2)c1	COUP-TFII inh 43 | VP16 Luc counter inactive | COUP-TFII conf inactive
CC(Sc1ccc(Cl)cc1)C(=O)Nc1ccc2c(c1)OCO2 (stereo not given)	none
Cc1ccccc1CN1C2=NCCN2c2ccccc21	none
